Measurements published in ChEMBL document CHEMBL4673272, “Discovery of cyclic sulfonamide derivatives as potent inhibitors of SARS-CoV-2” (Bioorg Med Chem Lett, 2021).
pIC50: −log10 of the molar value.

Assays:
[1] = Cytotoxicity against African green monkey Vero cells infected with SARS-CoV-2 betaCoV/KOR/KCDC03/2020 assessed as reduction in cell viability measured after 72 hrs by CellTiter-Glo Luminescent Cell Viability Assay; type: cell-based; details: chlorocebus sabaeus
SARS-CoV-2 = test: Antiviral activity against SARS-CoV-2 betaCoV/KOR/KCDC03/2020 infected in African green monkey Vero cells assessed as inhibition of virus-induced cytopathic effect measured after 24 hrs by immunofluorescence assay; type: functional, organism-based; details: Severe acute respiratory syndrome coronavirus 2, betaCoV/KOR/KCDC03/2020, Vero
[2] = Selectivity index, ratio of CC50 for African green monkey Vero cells infected with SARS-CoV-2 betaCoV/KOR/KCDC03/2020 to IC50 for SARS-CoV-2 betaCoV/KOR/KCDC03/2020
HFL1 = test: Cytotoxicity against human HFL-1 cells; type: cell-based
In short: (§1)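 Cell-line panel used for cytotoxicity: Vero, African green monkey kidney; HFL-1, human embryonic lung; L929 (NCTC clone 929), mouse fibroblast; NIH 3T3, mouse embryonic fibroblast; CHO-K1, Chinese hamster ovary. Values given in μM.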

[3] = Metabolic stability in human microsomes assessed as parent compound remaining incubated for 30 mins; type: ADME, Microsome; details: read-out: Stabilty
[4] = Half life in rat at 5 mg/kg, iv or 10 mg/kg, po; type: ADME, organism-based; details: in vivo
In short: (§2)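 Rats, n = 3, were dosed at 5 mg/kg IV and 10 mg/kg PO. Cmax, T1/2, clearance and oral bioavailability (F) were derived from these two dosing routes.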

[5] = Cmax in rat at 5 mg/kg, iv or 10 mg/kg, po; type: ADME, organism-based; set-up: dose 10 mg/kg; details: in vivo; in short: as §2
[6] = Metabolic stability in monkey microsomes assessed as parent compound remaining incubated for 30 mins; type: ADME, Macaca mulatta, Microsome; details: rhesus monkey, read-out: Stabilty
NIH3T3 = test: Cytotoxicity against mouse NIH/3T3 cells; type: cell-based; in short: as §1
Vero = test: Cytotoxicity against African green monkey Vero cells; type: cell-based; details: chlorocebus sabaeus; in short: as §1
[7] = Clearance in rat at 5 mg/kg, iv or 10 mg/kg, po; type: ADME, organism-based; details: in vivo; in short: as §2
[8] = Oral bioavailability in rat at 10 mg/kg; type: ADME, organism-based; details: in vivo; in short: as §2
CHO-K1 = test: Cytotoxicity against CHO-K1 cells; type: cell-based, Cricetulus griseus; details: chinese hamster; in short: as §1
hERG (KCNH2) = hERG (KCNH2) (Homo sapiens, UniProt Q12809); test: Inhibition of human ERG at 10 uM relative to control
Chain of hERG (KCNH2) (Q12809 whole entry): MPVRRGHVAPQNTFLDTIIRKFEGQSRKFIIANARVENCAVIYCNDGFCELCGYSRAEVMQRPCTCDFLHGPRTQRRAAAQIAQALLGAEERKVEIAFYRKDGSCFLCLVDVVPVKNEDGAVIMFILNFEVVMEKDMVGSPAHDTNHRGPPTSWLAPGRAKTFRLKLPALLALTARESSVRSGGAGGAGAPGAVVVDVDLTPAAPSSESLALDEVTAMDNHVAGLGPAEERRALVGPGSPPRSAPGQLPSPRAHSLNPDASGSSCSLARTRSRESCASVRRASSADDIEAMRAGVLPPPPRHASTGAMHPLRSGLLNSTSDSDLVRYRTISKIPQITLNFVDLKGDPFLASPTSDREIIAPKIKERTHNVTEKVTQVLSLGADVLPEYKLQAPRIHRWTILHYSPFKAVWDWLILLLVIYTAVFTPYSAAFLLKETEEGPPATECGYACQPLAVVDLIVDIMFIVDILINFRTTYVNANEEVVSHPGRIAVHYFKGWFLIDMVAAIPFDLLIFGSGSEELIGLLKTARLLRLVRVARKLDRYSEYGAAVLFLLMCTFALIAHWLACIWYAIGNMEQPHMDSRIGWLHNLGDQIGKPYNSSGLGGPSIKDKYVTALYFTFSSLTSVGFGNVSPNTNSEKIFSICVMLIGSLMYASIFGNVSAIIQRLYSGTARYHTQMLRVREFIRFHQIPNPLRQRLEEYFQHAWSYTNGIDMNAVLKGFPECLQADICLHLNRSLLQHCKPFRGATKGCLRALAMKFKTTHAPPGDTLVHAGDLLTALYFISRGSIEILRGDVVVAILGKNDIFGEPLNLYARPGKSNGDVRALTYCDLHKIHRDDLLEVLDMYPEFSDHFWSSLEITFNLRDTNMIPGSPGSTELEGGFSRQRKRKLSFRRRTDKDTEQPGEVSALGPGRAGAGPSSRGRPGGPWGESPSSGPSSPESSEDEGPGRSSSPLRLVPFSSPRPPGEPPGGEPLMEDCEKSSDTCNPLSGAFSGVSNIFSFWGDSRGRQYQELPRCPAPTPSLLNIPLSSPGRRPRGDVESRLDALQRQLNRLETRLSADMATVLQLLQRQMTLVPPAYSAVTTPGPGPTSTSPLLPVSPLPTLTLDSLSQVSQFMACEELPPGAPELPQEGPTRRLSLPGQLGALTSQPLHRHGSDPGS

L929 = test: Cytotoxicity against mouse L929 cells; type: cell-based; in short: as §1

| Structure (SMILES) | CC50 at 72 h [1] [µM] | pIC50 (SARS-CoV-2) | Ratio CC50/IC50 [2] | also measured |
| --- | --- | --- | --- | --- |
| O=C(CN1C(C(=O)c2cccc(F)c2)=C(O)c2ccccc2S1(=O)=O)Nc1cccc(OC(F)(F)F)c1 | > 25 | 5.00 | 2.3 | – |
| CNc1ccc2c(c1)S(=O)(=O)N(CC(=O)Nc1ccc(C(F)(F)F)cc1)C(C(=O)c1ccc(F)c(Cl)c1)=C2O | > 25 | 4.86 | 1.3 | – |
| CCC(CC)COC(=O)[C@H](C)N[P@](=O)(OC[C@H]1O[C@@](C#N)(c2ccc3c(N)ncnn23)[C@H](O)[C@@H]1O)Oc1ccccc1 [REMDESIVIR] | > 25 | 5.15 | 3.6 | – |
| O=C(CN1C(C(=O)c2cccc(Cl)c2)=C(O)c2ccccc2S1(=O)=O)Nc1ccc(C(F)(F)F)cc1 | > 25 | 5.39 | 5.8 | – |
| O=C(C1=C(O)c2ccccc2S(=O)(=O)N1Cc1ccccc1)c1ccccc1 | > 25 | < 4.60 | 1 | – |
| O=C(O)/C=C/N1C(C(=O)c2ccc(F)c(Cl)c2)=C(O)c2ccccc2S1(=O)=O | > 25 | < 4.60 | 1 | – |
| N#Cc1ccc(C(=O)C2=C(O)c3ccccc3S(=O)(=O)N2CC(=O)Nc2cccc(OC(F)(F)F)c2)cc1 | > 25 | 4.84 | 1.6 | – |
| COc1ccc(C(=O)C2=C(O)c3ccccc3S(=O)(=O)N2CC(=O)Nc2cccc(OC(F)(F)F)c2)cc1 | > 25 | 4.94 | 2 | – |
| O=C(CN1C(C(=O)c2ccc(F)cc2)=C(O)c2ccccc2S1(=O)=O)Nc1cccc(OC(F)(F)F)c1 | > 25 | 5.05 | 2.7 | – |
| N#Cc1ccc(C(=O)C2=C(O)c3ccccc3S(=O)(=O)N2CC(=O)Nc2ccc(C(F)(F)F)cc2)cc1 | > 25 | 5.03 | 1.4 | – |
| CCNC(=O)CN1C(C(=O)c2ccccc2)=C(O)c2ccccc2S1(=O)=O | > 25 | < 4.60 | 1 | – |
| O=C(CN1C(C(=O)c2ccc(F)c(Cl)c2)=C(O)c2ccccc2S1(=O)=O)Nc1ccc(C(F)(F)F)cc1 | > 25 | 5.60 | 11.1 | – |
| O=C(/C=C/N1C(C(=O)c2ccc(F)c(Cl)c2)=C(O)c2ccccc2S1(=O)=O)Nc1cccc(OC(F)(F)F)c1 | > 25 | 5.18 | 3.6 | – |
| O=C(CN1C(C(=O)c2ccc(Cl)cc2)=C(O)c2ccccc2S1(=O)=O)Nc1cccc(OC(F)(F)F)c1 | > 25 | 5.07 | 2.9 | – |
| O=C(CN1C(C(=O)c2cccc(F)c2)=C(O)c2ccccc2S1(=O)=O)Nc1ccc(C(F)(F)F)cc1 | > 25 | 5.15 | 3.2 | – |
| O=C(CN1C(C(=O)c2cccc(Cl)c2)=C(O)c2ccccc2S1(=O)=O)Nc1cccc(OC(F)(F)F)c1 | > 25 | 4.92 | 2.1 | – |
| O=C(CN1C(C(=O)c2ccc(F)c(Cl)c2)=C(O)c2ccc(F)cc2S1(=O)=O)Nc1ccc(C(F)(F)F)cc1 | > 25 | 6.06 | 30.7 | Activity (HFL1): 44.2 µM; remaining at 0.5 h [3]: 93%; t1/2 [4]: 18.5 h; Cmax [5]: 14330 ng/mL; remaining at 0.5 h [6]: 61%; Activity (NIH3T3): 68 µM; Activity (Vero): 42.1 µM; CL [7]: 0.67 mL/min/kg; F [8]: 77%; Activity (CHO-K1): 10.6 µM; inhibition at 10 µM (hERG (KCNH2)): < 1%; Activity (L929): 31.4 µM |
| O=C(CN1C(C(=O)c2ccc(F)c(Cl)c2)=C(O)c2ccccc2S1(=O)=O)Nc1cccc(OC(F)(F)F)c1 | > 25 | 5.04 | 2.8 | – |

| Structure (SMILES) | CC50 at 72 h [1] [µM] | pIC50 (SARS-CoV-2) | Ratio CC50/IC50 [2] | also measured |
| --- | --- | --- | --- | --- |
| O=C(CN1C(C(=O)c2ccc(F)cc2)=C(O)c2ccccc2S1(=O)=O)Nc1cccc(F)c1 | > 25 | 4.82 | – | – |
| O=C(CN1C(C(=O)c2ccc(F)cc2)=C(O)c2ccccc2S1(=O)=O)Nc1ccccc1 | > 25 | < 4.60 | 1 | – |
| N#Cc1cccc(C(=O)C2=C(O)c3ccccc3S(=O)(=O)N2CC(=O)Nc2ccc(C(F)(F)F)cc2)c1 | > 25 | 4.97 | 1.5 | – |
| O=C(CN1C(C(=O)c2ccc(F)cc2)=C(O)c2ccccc2S1(=O)=O)Nc1ccc(C(F)(F)F)cc1 | > 25 | 5.28 | 4.7 | – |
| O=C(CN1C(C(=O)c2ccc(F)c(Cl)c2)=C(O)c2ccc(F)cc2S1(=O)=O)Nc1cccc(OC(F)(F)F)c1 | > 25 | 5.51 | 8.9 | – |
| CCN(CC)CCCC(C)Nc1ccnc2cc(Cl)ccc12 (centres undefined) [CHLOROQUINE] | > 25 | 5.10 | 3.1 | – |
| CC(C)C(=O)C1=C(O)c2ccccc2S(=O)(=O)N1CC(=O)Nc1cccc(OC(F)(F)F)c1 | > 25 | 4.97 | 1.9 | – |
| O=C(CN1C(C(=O)c2ccc(F)c(Cl)c2)=C(O)c2ccc(F)cc2S1(=O)=O)Nc1cccc(Cl)c1 | > 25 | 5.66 | 12.1 | – |
| O=C(CN1C(C(=O)c2ccc(F)cc2)=C(O)c2ccccc2S1(=O)=O)Nc1ccccc1Cl | > 25 | < 4.60 | 1 | – |
| O=C(CN1C(C(=O)c2ccccc2)=C(O)c2ccccc2S1(=O)=O)NC1CCCCC1 | > 25 | < 4.60 | 1 | – |
| N#Cc1ccc(C(=O)C2=C(O)c3ccccc3S(=O)(=O)N2CC(=O)c2ccc(F)c(Cl)c2)cc1 | > 25 | < 4.60 | 1 | – |
| N#Cc1cccc(C(=O)C2=C(O)c3ccccc3S(=O)(=O)N2CC(=O)c2ccc(F)c(Cl)c2)c1 | > 25 | < 4.60 | 1 | – |
| COc1ccc(C(=O)C2=C(O)c3ccccc3S(=O)(=O)N2CC(=O)Nc2ccc(C(F)(F)F)cc2)cc1 | > 25 | 5.07 | 2.5 | – |
| CN1CCN(c2ccc3c(c2)S(=O)(=O)N(CC(=O)Nc2ccc(C(F)(F)F)cc2)C(C(=O)c2ccc(F)c(Cl)c2)=C3O)CC1 | > 25 | 4.85 | 1.6 | – |
| O=C(CN1C(C(=O)c2ccccc2)=C(O)c2ccccc2S1(=O)=O)Nc1cccc(OC(F)(F)F)c1 | > 25 | 4.94 | 2.1 | – |
| O=C(CN1C(C(=O)c2ccc(Cl)cc2)=C(O)c2ccccc2S1(=O)=O)Nc1ccc(C(F)(F)F)cc1 | > 25 | 5.40 | 6 | – |
| N#Cc1cccc(C(=O)C2=C(O)c3ccccc3S(=O)(=O)N2CC(=O)Nc2cccc(OC(F)(F)F)c2)c1 | > 25 | 4.84 | 1.6 | – |
| CC(C)C(=O)C1=C(O)c2ccccc2S(=O)(=O)N1CC(=O)Nc1ccc(C(F)(F)F)cc1 | > 25 | 5.14 | 3 | – |
